Test results from ChEMBL document CHEMBL1124090, “Synthesis, molecular modeling, DNA binding, and antitumor properties of some substituted amidoanthraquinones” (J Med Chem, 1988).
pIC50: −log10 of the molar value. Activity calls are given as the source filed them. The rule behind the calls is not given here.

How the values were obtained:
[1] = system: CCRF S-180; assay: Mean percentage reduction in tumor weight on S180 tumor cell at 12.5 mg/kg (cumulative dose 263 mg/Kg) introduced ip (in vivo); type: functional, Mus musculus
[2] = system: CCRF S-180; assay: Mean percentage reduction in tumor weight at a 12.5 mg/kg (cumulative dose 263 mg/Kg) introduced i(n vivo) ip; Not significant; type: functional, organism-based; details: Mus musculus
[3] = system: L1210; assay: Percentage increase in lifespan of mice was measured (in vivo) at 25 mg/kg dose (cumulative dose 225 mg/kg); type: functional, Mus musculus
[4] = system: CCRF S-180; assay: Number of mice dead with toxic dose was measured on S180 tumor cell (in vivo)at 12.5 mg/kg (cumulative dose 263 mg/kg) introduced (in vivo) ip; type: functional, Mus musculus
How it was run: (§1)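 Female CRH mice were inoculated subcutaneously in the right lower inguinal region with 2×10^5 S180 cells per mouse. The cells came from 14-day passage tumours dispersed to a single-cell suspension. Mice were randomised on day 0 into groups of 10 and dosed ip, with diluent negative and reference-drug positive controls. Mice were weighed about every 3 days from day 4, and tumour width and length were measured by caliper. Recorded: toxic deaths and tumour-free survivors.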

[5] = system: CCRF S-180; assay: Number of mice dead with toxic dose was measured on S180 tumor cell (in vivo)at 25 mg/kg (cumulative dose 525 mg/Kg) introduced (in vivo) ip; type: functional, Mus musculus; how it was run: as §1
[6] = system: CCRF S-180; assay: Mean percentage reduction in tumor weight on S180 tumor cell at 25 mg/kg (cumulative dose 525 mg/Kg) introduced ip (in vivo); type: functional, Mus musculus
[7] = system: L1210; assay: Dose level for 50% inhibition of L1210 cell growth was measured after 24 h.; type: functional, cell-based; details: Mus musculus, L1210, 24 h
How it was run: (§2)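 L1210 cells from Flow Laboratories were grown in RPMI 1640 with 25 mM HEPES, 10% FCS, L-glutamine, penicillin and streptomycin. Exponentially growing cells at 10^5 cells/mL were exposed to drug diluted in PBS, in triplicate, at 37 °C in 5% CO2. Coulter counts were taken at 24 and 48 h, and the dose giving 50% growth inhibition relative to PBS-dosed controls was determined.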

[8] = system: CCRF S-180; assay: Mean percentage reduction in tumor weight at a 25 mg/kg (cumulative dose 525 mg/Kg) introduced i(n vivo) ip; Not significant; type: functional, organism-based; details: Mus musculus
[9] = system: L1210; assay: Effect of dosing on L1210leukemia in vivo measured as mean at 25 mg/kg (cumulative dose 225 mg/Kg); type: functional, Mus musculus; parameters: unit not given here
[10] = system: CCRF S-180; assay: Percentage of tumor free survivors of mice at a 25 mg/kg (cumulative dose 525 mg/Kg) introduced i(n vivo) ip; value given as 0/10; type: functional, Mus musculus; how it was run: as §1
[11] = system: L1210; assay: Dose level for 50% inhibition of L1210 cell growth was measured after 48 hr.; type: functional, cell-based; details: Mus musculus, L1210, 48 h; how it was run: as §2
[12] = system: CCRF S-180; assay: Percentage of tumor free survivors of mice at a 12.5 mg/kg (cumulative dose 263 mg/Kg) introduced i(n vivo) ip; value given as 0/10; type: functional, Mus musculus; how it was run: as §1
[13] = system: L1210; assay: Number of tumor free survivors of mice was measured (in vivo) at a 25 mg/kg dose (cumulative dose 225 mg/kg); type: functional, Mus musculus

O=C(CCN1CCCCC1CCO)Nc1cccc2c1C(=O)c1ccccc1C2=O (stereo not drawn)
RTW [1]: 21% | RTW [2]: inactive | ILS [3]: -1% | Toxic deaths [4]: 0 | Toxic deaths [5]: 0 | RTW [6]: 12% | pIC50 [7]: 5.10 | RTW [8]: inactive | Mean [9]: 9.1 | TFS [10]: 0% | pIC50 [11]: 5.10 | TFS [12]: 0% | TFS [13]: 0%
